# This is a sample that favours compounds with a hit; in the whole collection about 2% have one here.
# TROY NFkB inh = inhibitors of TROY-dependent NF-kB signaling; 0.98% of 360,000 active; inhibition, % at 10 µM; Q293 LMP1-TROYcd NF-kB luciferase reporter, 4 h;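 active = compounds whose plate-normalised and pattern-corrected inhibition of the luciferase reporter signal at the single screening dose is 50% or more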
# LGR2 antag = inhibitors of bursicon-induced Drosophila LGR2 receptor cAMP signaling. 0.35% of 380,000 active. inhibition, % at 9.99 µM. HEK293 LGR2, CRE-luciferase, bursicon-stimulated, 4 h;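 active = drop in luminescence signal, shown as inhibition above about 50% in the replicate tests, limit read from the data, passing the limit was not always enough; inconclusive = probably only some replicates passing the limit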;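 also: agonist challenge used bursicon conditioned medium at about half maximal strength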
# CaV13 ICDI inh = Primary screen for inhibitors of IQ motif and Ca2+-dependent inactivation inhibitor domain binding in CACNA1D, Förster resonance energy transfer in living cells, …; inhibition, % at 12.3 µM; 0.098% of 340,000 active; HEK cells, CFP/YFP FRET ICDI-IQ, plate reader, 10 min; percent FRET-ratio fall versus neutral wells;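 active = mean replicate inhibition of at least 30% and at least 1% of replicates passing that level; inconclusive = only one of the two criteria is met; inactive = neither criterion is met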;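 also: 0% = median of the neutral control wells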
# TWEAK Fn14 block = inhibitors of TWEAK-Fn14 interaction signaling. TWEAK-stimulated Fn14 reporter cells, luciferase luminescence, 8 h. inhibition, % at 10 µM. 2% of 360,000 active. AID 1159606; in the data active = inhibition above about 50%
# Xi reactivation = X-chromosome reactivation activator. XiGFP mouse fibroblasts, % GFP-positive cells imaging, 3 d; cells co-treated with 5-aza-dC sensitizer; scaled so ellipticine positive control = 100%. activation, % at 7.58 µM. 0.055% of 360,000 active;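 active = mean normalized replicate activation at least 10% and every replicate at or above 10%; inconclusive = only one of the two criteria met; inactive = mean below 10% and not all replicates reach 10%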;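 also: 0% = median of on-plate neutral control wells and 100% = ellipticine 6 µM median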
#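 assay system = SV40-immortalized XiGFP fibroblast cells, line 68-5-11 | buffer or medium = DMEM plus 5-aza-dC sensitizer | doses = single-point pinned compound dosing | times = 3-day compound exposure, then 15 min fixation at room temperature | benchmarks = positive control ellipticine, 6 µM final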
# The depositor's hits bear a star; u = inconclusive; x = no result given.
SMILES,TROY NFkB inh,LGR2 antag,CaV13 ICDI inh,TWEAK Fn14 block,Xi reactivation
CSc1nc(N2CCOCC2)c2c(c1C#N)CCCCC2,-2,2,-5,93*,x
C[C@@H]1CN([C@@H](C)CO)C(=O)Cc2cc(NS(=O)(=O)c3cccs3)ccc2O[C@H]1CN(C)Cc1ccc(C(F)(F)F)cc1,x,27,x,x,0
CN(C)CCC1(C2=CCCC2)CC/C(=C/c2ccc(Cl)cc2)C1=O (configuration not stated),8,69*,-9,-3,0
O=C1C2CC=CCC2C(=O)N1c1ccc(NCCc2ccc(O)cc2)c([N+](=O)[O-])c1 (configuration not stated),1,2,-5,57*,0
O=C1CCCc2cc3c(cc21)CC1(C3)Cc2cc3c(cc2C1)C(=O)CCC3,61*,34,-6,35,0
Cc1noc(C)c1NC(=O)Nc1ccc2c(c1)CC(=O)N([C@H](C)CO)C[C@H](C)[C@@H](CN(C)Cc1ccccc1)O2,x,-11,x,x,0
C=C(c1ccc(O)cc1)c1ccc(O)cc1,51*,x,x,42,x
COc1cccc(CN2CC3(CCN(C(=O)Nc4c(C)noc4C)CC3)c3c([nH]c4cc(OC)ccc34)[C@@H]2CO)c1,x,x,x,x,0
O=C(Nc1ccccn1)C(=O)Nc1ccccn1,29,-10,-6,51*,0
COc1ccc(N=Cc2sc3ccccc3c2Cl)cc1,67*,x,x,71*,x
CC1(C)CC(=O)C2=C(C1)OC1=C(C(=O)CC(C)(C)C1)C2c1ccc(O)cc1O,82*,x,-9,104*,x
CCN(Cc1ccccc1)c1ccc(/C=N/N=C(N)N)cc1,34,62*,-2,44,0
O=C(Nc1ccccc1)C1=C[C@H](C2CCCCC2)C[C@H](OCc2ccc(CO)cc2)O1,66*,-28,-3,39,0
Cc1nc2c(-c3ccc(F)cc3)cnn2c(N)c1-c1ccccc1,94*,64*,-4,104*,0
C[C@@H]1CN([C@H](C)CO)C(=O)c2cc(NS(=O)(=O)c3ccc(F)cc3)ccc2O[C@@H](C)CCCCO[C@H]1CN(C)Cc1ccccc1,x,-3,x,x,0
COC(=O)c1cc(NC(=O)Nc2cccc(Cl)c2)ccc1Cl,37,7,-8,78*,x
Cc1ccc(-n2nc3c([n+]2[O-])CCc2c-3no[n+]2[O-])cc1,-4,x,-5,57*,x
O=C(NCC[C@H]1CC[C@H](NS(=O)(=O)c2ccccc2)[C@@H](CO)O1)c1cc(Cl)cc(Cl)c1,x,-7,x,x,0
CCS(=O)(=O)CCSc1nc2ccccc2s1,-2,x,x,-8,x
C[C@@H]1CN([C@@H](C)CO)C(=O)c2cc(NC(=O)CCCN(C)C)ccc2O[C@@H](C)CCCCO[C@@H]1CN(C)Cc1ccc2c(c1)OCO2,x,-3,x,x,0
C/C=C/c1ccc([C@H]2[C@@H](CO)N3CCCCN(C(=O)C4CCCC4)C[C@@H]23)cc1,x,8,x,x,0
Cc1cccc(N2CCN(C(=O)C3CCN(c4ncnc5c4nc4n5CCCCC4)CC3)CC2C)c1 (configuration not stated),52*,5,-12,51*,0
Cc1oc2c(c1C(=O)c1ccc(Cl)cc1)C(=O)C(=O)c1ccccc1-2,38,x,x,91*,x
CCN(CC)S(=O)(=O)c1ccc(NC(=O)C2CC(=O)N(c3ccc4c(c3)OCCO4)C2)cc1 (configuration not stated),7,7,-6,60*,0
Cc1noc(C)c1NC(=O)Nc1ccc2c(c1)C(=O)N([C@H](C)CO)C[C@@H](C)[C@H](CN(C)C(=O)Nc1c(C)noc1C)OCCCC[C@@H](C)O2,x,-6,x,x,0
SMILES,TROY NFkB inh,LGR2 antag,CaV13 ICDI inh,TWEAK Fn14 block,Xi reactivation
C[C@H](CO)N1C[C@H](C)[C@@H](CN(C)Cc2ccncc2)Oc2ccc(NC(=O)Nc3ccc4c(c3)OCO4)cc2CC1=O,x,5,x,x,0
COc1ccc(NC(=O)N2CCCCN3[C@H](CO)[C@@H](c4ccc(C#Cc5ccccn5)cc4)[C@H]3C2)cc1,x,x,x,x,0
CN(C)/C=C/C(=O)c1c(F)cccc1F,5,12,94*,20,0
Cc1cccn2c(=O)c(/C=C(\C#N)C(N)=O)c(N3CCN(c4ccccc4)CC3)nc12,0,1,-2,13,0
O=C(Cc1ccc(Cl)cc1)Nc1ncc([N+](=O)[O-])s1,37,-91,-20,-11,0
CCOC(=O)N1CCC(N2C(=O)c3cc(C(=O)NC4CCCCC4)ccc3C2O)CC1 (configuration not stated),11,6,38*,-7,0
Cc1noc(C)c1S(=O)(=O)Nc1ccc2c(c1)C(=O)N([C@H](C)CO)C[C@H](C)[C@H](CN(C)C(=O)c1ccccc1)OCCCC[C@H](C)O2,x,0,x,x,0
CCNC(=O)C[C@@H]1CC[C@H]2[C@@H](COC[C@@H](O)CN2C(=O)C2CC2)O1,x,-2,x,x,0
C[C@@H]1CN([C@@H](C)CO)C(=O)c2cc(NC(=O)Nc3ccc4c(c3)OCO4)ccc2O[C@@H](C)CCCCO[C@H]1CN(C)C(=O)c1ccccc1,x,5,x,x,0
CSc1n[nH]c2nc3c(c(=O)n12)C1(CCCCC1)Cc1ccccc1-3,18,35,-3,8,10
C=C1C(=O)[C@]23C[C@H]1CC[C@H]2[C@]1(C)[C@@H](O)CC[C@@](C)(C(=O)O)[C@H]1C[C@@H]3O,4,-27,-7,40,0
C=CCOc1ccc(/C=C2\SC(N)=NC2=O)cc1OC,-14,4,-24,3,0
O=C(c1ccoc1)N1CCN(c2cc(-c3ccncc3)nc3cc(-c4cccc(Cl)c4)nn23)CC1,-6,3,-6,13,0
COc1ccc(NC(=O)N(C)C[C@@H]2Oc3ccc(NS(=O)(=O)c4c(C)noc4C)cc3C(=O)N([C@H](C)CO)C[C@H]2C)cc1,x,-2,x,x,0
COCCc1nc2ccc(C(=O)N(C)Cc3cccc(-n4nc(C)cc4C)c3)cc2o1,60*,-12,-1,-2,0
N#CC1=C(N)SC(N)=C(C#N)C1c1cccc(Oc2ccccc2)c1,62*,-7,-8,46,x
O=c1c2ccccc2nc(-c2ccco2)n1CCc1ccc(O)cc1,33,8,-20,64*,0
COCCCNCC(O)COc1ccccc1F (configuration not stated),-5,2,-3,98*,0
c1ccc(-c2cnc(-c3ccccc3)nc2)cc1,1,56*,-4,67*,x
O=[N+]([O-])c1cccc(-c2nc(-c3cccs3)c(-c3cccs3)[nH]2)c1,19,x,-5,58*,x
CCCNC(=O)N1CC2(C1)[C@H](c1ccccc1)[C@@H](CO)N2Cc1ccccc1,x,-7,x,x,0
Fc1ccccc1Cn1nnc(-c2ccc3c(c2)OCO3)n1,53*,x,-5,16,x
Cc1cccc(N2CC(C(=O)Nc3ccc4c(c3)OCCO4)CC2=O)c1C (configuration not stated),34,5,-2,63*,0
CN1/C(=C\C=O)C(C)(C)c2ccccc21,-9,-5,2,6,0
CC(=O)Oc1cccc(N2C(=O)c3ccc(C(=O)O)cc3C2=O)c1,9,x,-3,2,x

# Screening results deposited in PubChem BioAssay by several laboratories.
